Laboratory results published in ChEMBL document CHEMBL1135810, “Water-soluble, core-modified porphyrins as novel, longer-wavelength-absorbing sensitizers for photodynamic therapy. II. Effects of core heteroatoms and meso-substituents on biological activity” (J Med Chem, 2002).

What follows are compounds tested on Colon 26 (assay: Effective concentration required to give 50% cell kill with 4 J/cm**2 of light.(Dark and light induced toxicity towards murine colon carcinoma cell line(COLO-26 cells))). Conditions: Mus musculus, Colon 26, light or radiation study.
Assay type: functional, cell-based
Method in brief: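 Colo-26 mouse colon carcinoma cells grown in RPMI 1640 with 10% fetal calf serum at 37 °C, 5% CO2, plated at 5×10^3 cells/well the evening before. Cells were PBS-washed, then kept 24 h at 37 °C in the dark with graded sensitizer in HBSS, washed, and irradiated in PBS with filtered 590–800 nm light (methods state 570–800 nm) to 4 J cm-2. Dark controls were not irradiated. After 24 h in growth medium, MTT survival was read, and EC50 was taken from surviving fraction vs concentration.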
`O=C(O)COc1ccc(-c2c3nc(c(-c4ccc(F)cc4)c4ccc(s4)c(-c4ccc(F)cc4)c4nc(c(-c5ccc(OCC(=O)O)cc5)c5ccc2s5)C=C4)C=C3)cc1` was tested, and the EC50 was 430 nM.
Work on `O=S(=O)(O)c1ccc(-c2c3nc(c(-c4ccc(F)cc4)c4ccc([se]4)c(-c4ccc(F)cc4)c4nc(c(-c5ccc(S(=O)(=O)O)cc5)c5ccc2[se]5)C=C4)C=C3)cc1` yielded an EC50 of 7900 nM.
With `Cc1ccc(-c2c3nc(c(-c4ccc(S(=O)(=O)O)cc4)c4ccc(s4)c(-c4ccc(S(=O)(=O)O)cc4)c4nc(c(-c5ccc(C)cc5S(=O)(=O)O)c5ccc2s5)C=C4)C=C3)c(S(=O)(=O)O)c1` the EC50 was 12000 nM.
Compound `O=S(=O)(O)c1ccc(-c2c3nc(c(-c4ccc(S(=O)(=O)O)cc4)c4ccc(s4)c(-c4ccc(S(=O)(=O)O)cc4)c4nc(c(-c5ccc(S(=O)(=O)O)cc5)c5ccc2s5)C=C4)C=C3)cc1` has an EC50 of 30000 nM.
Work on `O=C(O)COc1ccc(-c2c3nc(c(-c4ccccc4)c4ccc(s4)c(-c4ccccc4)c4nc(c(-c5ccc(OCC(=O)O)cc5)c5ccc2s5)C=C4)C=C3)cc1` yielded an EC50 of 150 nM.
`CN(C)c1ccc(-c2c3nc(c(-c4ccc(S(=O)(=O)O)cc4)c4ccc(s4)c(-c4ccc(S(=O)(=O)O)cc4)c4nc(c(-c5ccc(N(C)C)cc5)c5ccc2s5)C=C4)C=C3)cc1` gave an EC50 of 640 nM.
In the case of `O=S(=O)(O)c1ccc(-c2c3nc(c(-c4ccc(S(=O)(=O)O)cc4)c4ccc([nH]4)c(-c4ccc(S(=O)(=O)O)cc4)c4ccc(s4)c(-c4ccc(S(=O)(=O)O)cc4)c4nc2C=C4)C=C3)cc1`, the EC50 is reported as over 100000 nM.
Compound `O=S(=O)(O)c1ccc(-c2c3nc(c(-c4ccc(C(F)(F)F)cc4)c4ccc(s4)c(-c4ccc(C(F)(F)F)cc4)c4nc(c(-c5ccc(S(=O)(=O)O)cc5)c5ccc2s5)C=C4)C=C3)cc1` has an EC50 of over 100000 nM.
`O=S(=O)(O)c1ccc(-c2c3nc(c(-c4ccc(F)cc4)c4ccc(s4)c(-c4ccc(F)cc4)c4nc(c(-c5ccc(S(=O)(=O)O)cc5)c5ccc2[se]5)C=C4)C=C3)cc1` gave an EC50 of 2100 nM.
In the case of `O=S(=O)(O)c1ccc(-c2c3nc(c(-c4ccc(F)cc4)c4ccc(s4)c(-c4ccc(F)cc4)c4nc(c(-c5ccc(S(=O)(=O)O)cc5)c5ccc2[nH]5)C=C4)C=C3)cc1`, the EC50 is reported as 2100 nM.
`O=S(=O)(O)c1ccc(-c2c3nc(c(-c4ccc(F)cc4)c4ccc(s4)c(-c4ccc(F)cc4)c4nc(c(-c5ccc(S(=O)(=O)O)cc5)c5ccc2s5)C=C4)C=C3)cc1` showed an EC50 of 1600 nM.
`O=S(=O)(O)c1ccc(-c2c3nc(c(-c4ccc(S(=O)(=O)O)cc4)c4ccc([nH]4)c(-c4ccc(S(=O)(=O)O)cc4)c4ccc([nH]4)c(-c4ccc(S(=O)(=O)O)cc4)c4nc2C=C4)C=C3)cc1` gave an EC50 of 125000 nM.
`O=S(=O)(O)c1ccc(-c2c3nc(c(-c4ccc(F)cc4)c4ccc([se]4)c(-c4ccc(F)cc4)c4nc(c(-c5ccc(S(=O)(=O)O)cc5)c5ccc2s5)C=C4)C=C3)cc1` showed an EC50 of 1200 nM.
In the case of `O=S(=O)(O)c1ccc(-c2c3nc(c(-c4ccc(S(=O)(=O)O)cc4)c4ccc([se]4)c(-c4ccc(S(=O)(=O)O)cc4)c4nc(c(-c5ccc(S(=O)(=O)O)cc5)c5ccc2[se]5)C=C4)C=C3)cc1`, the EC50 is reported as over 100000 nM.
